Where a SMILES comes first, the peptide text is derived from it. Bridges are numbered along the chain shown (N, C = ends). Where no end group is shown, it is not given here.
Legend:
CLIC1 = CLIC1 (Homo sapiens, UniProt O00299); test: Saturation binding assay
Summary of the method: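 Copper-coated microtiter wells were coated with 2 μg/ml purified His-tagged human CLIC1. Wells were incubated 1 h at room temperature with varying concentrations of carboxyfluorescein-labelled peptide in TBS with 200 mM n-octyl-β-D-glucoside and 1 mM CaCl2. After TBS washes, fluorescence was read at ex 485/em 520. Signal from His-tagged nucleolin-coated wells was subtracted as non-specific binding. Kd was derived from the binding curves.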

[1] = test system: neonatal human dermal fibroblasts (NHDF); test: LDH release in fibroblasts; type: cell-based; conditions: 150 μg/ml, 24 hours, 37°C
Summary of the method: (§1)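 Cells were grown at 37°C in humidified 5% CO2 and treated at about 50% confluence. Test compound (2 mg/ml stock in H2O) was added at 150 μg/ml in 2% FBS for 24 h at 37°C. LDH release was read with a commercial kit and normalised to background death in untreated cells. 0.1% (v/v) Triton X-100 defined maximal release.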

[2] = test system: human bladder epithelial cells (HBEC); test: LDH release in epithelial cells; type: cell-based; conditions: 150 μg/ml, 24 hours, 37°C
Summary of the method: as §1

proliferating HUVEC = test: Cytotoxicity assay; type: cell-based
[3] = test system: DU145 subcutaneous xenografts; test: DU145 tumor treatment study; type: in vivo, mice; conditions: 300 μg i.p. 3x/week
Summary of the method: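 Male athymic nude mice carried 2-week-old subcutaneous DU145 flank xenografts averaging 40 mm3 at the start. They received carrier or test compound (300 μg) intraperitoneally three times per week. Tumour volume was measured with calipers at each treatment time point, and mice were weighed on day 15. Groups were compared by unpaired two-tailed t test or one-way ANOVA with Tukey post hoc test.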

HUVEC [4] = test: Western blot of cytosolic fractions for LC3 and cathepsins; type: cell-based, human
Summary of the method: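 Cytosolic fractions came from treated HUVEC using a subcellular fractionation kit. Proteins were resolved by SDS-PAGE, blotted to PVDF and checked for equal loading with 0.05% Ponceau S. Blots were blocked in 5% milk or BSA, probed overnight at 4°C for cathepsin C, cathepsin D and LC3B, and detected by peroxidase secondary antibodies with ECL. Lysosomes were labelled with 100 nM LysoTracker Red for 1 h before paraformaldehyde fixation.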

HUVEC [5] = test: Flow cytometry assay of CLIC1 cell surface expression in suspended HUVEC; type: cell-based, human; conditions: peptide 300 μM
fibrinogen = conditions: cited from earlier work
fibronectin = conditions: cited from earlier work

## CC[C@H](C)[C@@H]1NC(=O)[C@H](CC(C)C)NC(=O)CNC(=O)[C@@H](N)CSSC[C@@H](C(=O)O)NC(=O)[C@H](CCC(=O)O)NC(=O)[C@H](CC(N)=O)NC(=O)[C@H](CCCCN)NC(=O)[C@H](CCC(N)=O)NC(=O)[C@H]([C@@H](C)CC)NC1=O [CLT1] (H-CGLIIQKNEC-OH; disulfide 1-10)
CLIC1
  Kd: 10.2 µM
[1]
  cytotoxicity in fibroblasts (LDH release): little effect
[2]
  cytotoxicity in epithelial cells (LDH release): little effect
Proliferating HUVEC; HUVEC cultured at 4°C versus 37°C, 150 μg/ml, 24 hours, LDH release
  CLT1-induced cytotoxicity at 4°C: protected endothelial cells from CLT1-induced cytotoxicity
Proliferating HUVEC; HUVEC, CLIC1 siRNA versus control siRNA, 24 hours, LDH release
  cytotoxicity of CLT1 after CLIC1 knockdown: significantly reduced
Proliferating HUVEC; HUVEC, LDH release over time
  earliest time at which cytotoxicity was detected: 3.5 h
[3]; day 15 of the treatment study
  body weight of the mice: remained unchanged

## CO/C1=C\C(C)=C\[C@@H](C)[C@@H](O)[C@@H](C)C/C(C)=C/C=C/[C@H](OC)[C@@H]([C@@H](C)[C@@H](O)[C@H](C)[C@@]2(O)C[C@@H](O)[C@H](C)[C@@H](C(C)C)O2)OC1=O [bafilomycin A1, reference compound]
Proliferating HUVEC; HUVEC, 20 nM bafilomycin A1 for 1 hour prior to CLT1 25 μg/ml for 24 hours
  effect of pretreatment on CLT1 cytotoxicity (LDH release): ameliorated cytotoxicity of CLT1

## CGLKIQKNEC (disulfide 1-10 (inferred)) [CLT1-IK1]
HUVEC [4]; HUVEC cytosolic fractions, 7 hours, 7.5–75 μg/ml, immunoblot
  LC3-II conversion (autophagy marker): did not induce
HUVEC [4]; HUVEC, 75 μg/ml 24 hours immunoblot, 10 μg/ml fluorescein-conjugated peptide, lysotracker
  lysosome dysfunction (cathepsin C and D leakage, lysotracker): did not induce

## CNAGESSKNC (disulfide 1-10 (inferred)) [CLT2, reference compound]
[3]; DU145 xenografts, n=12/treatment group
  tumor growth (tumor volume): no anti-angiogenic or anti-tumor effects

## GRADSP
HUVEC [5]
  effect on CLIC1 cell surface localization induced by CLT1-fibronectin co-aggregates: not by an inactive peptide

## GRGDSP [reference compound]
HUVEC [5]
  effect on CLIC1 cell surface localization induced by CLT1-fibronectin co-aggregates: partially inhibited
Proliferating HUVEC; HUVEC, peptide 300 μM, 24 hours, LDH release
  effect on cytotoxic function of CLT1: inhibited the cytotoxic function of CLT1

## anginex
fibrinogen
  aggregate formation when mixed with fibrinogen: form large insoluble aggregates
fibronectin
  aggregate formation when mixed with fibronectin: form large insoluble aggregates
